Hits are enriched below; roughly 1.9% of the tested compounds scored in any of these assays.
Cneo AK release – Cryptococcus neoformans cell lysis inducers, primary screen, AK release luminescence, single concentration | C. neoformans lysis, adenylate kinase release luminescence, 4 h; normalised: neutral wells 0, clomiphene wells 100 | lysis activity, % at 15 µM | 0.2% of 360,000 active | AID 651654, 2012;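 active = mean lysis activity across replicates of at least 80%, whatever share of replicates individually reach that level; inactive = mean lysis activity below 80%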
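Schedule: static 4 h at 37 °C with compound, 1 h detection; system: C. neoformans cells; benchmarks: Clomiphene as positive control; buffer or medium: fresh YPD medium; measure: luminescence rise reflecting yeast cell lysis; measured by: luminescent adenylate kinase detection reagent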
DENV2 CPE – inhibitors of DENV2 cytopathic effect, primary screen, cell-based, plate reader, single concentration. DENV2-infected cells, cytopathic effect rescue. CPE inhibition, % at 9.99 µM. 1.7% of 350,000 active. AID 651640, 2012; in the data active = CPE inhibition above about 20%, passing the limit was not always enough; inconclusive = no clear call, values can overlap the other calls; tested in BHK-21 cells;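 also: 0% = median of neutral control wells and 100% = median of positive control wells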
PGC1a acetyl inh – inhibitors of PGC1a acetylation signal, primary screen, cell-based, U2OS, AlphaScreen, inhibitor mode; AID 651687, 2012; AlphaScreen anti-acetyl-lysine; with virally co-expressed GCN5 acetyltransferase; inhibition, % at 15.6 µM; 0.17% of 350,000 active;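 active = every replicate shows inhibition of at least 40%; inconclusive = mean inhibition at least 40% but some replicate below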;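 also: 0% = neutral control wells and 100% = positive control wells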
XiGFP reactiv – activators of inactive X chromosome reactivation, primary screen, imaging, XiGFP fibroblasts, GFP high-content imaging, set 2; XiGFP mouse fibroblasts, % GFP-positive cells imaging, 3 d; cells co-treated with 5-aza-dC sensitizer; scaled so ellipticine positive control = 100%; activation, % at 7.58 µM; 0.055% of 360,000 active; AID 743238, 2013;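 active = mean normalized replicate activation at least 10% and every replicate at or above 10%; inconclusive = only one of the two criteria met; inactive = mean below 10% and not all replicates reach 10%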;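 also: 0% = median of on-plate neutral control wells and 100% = ellipticine 6 µM median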
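Assay system: SV40-immortalized XiGFP fibroblast cells, line 68-5-11; buffer or medium: DMEM plus 5-aza-dC sensitizer; compound: one concentration, pinned; timing: compounds 3 days, fix/stain 15 min at room temperature; benchmarks: positive control ellipticine, 6 µM final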
CFTR F508del cor – F508del CFTR correction, initial screen, CFBE line, single point; CFBE cells, YFP halide quenching; stimulated with forskolin plus potentiator P3; % fluorescence drop versus neutral controls; activity (quench increase), % at 7.58 µM; 0.36% of 350,000 active; AID 720511, 2013;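 active = mean added fluorescence quench of at least 8% versus neutral control, with both replicates also reaching 8%; inconclusive = only one of the mean or replicate conditions met; inactive = mean below 8% and not both replicates reaching 8%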;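 also: cells transiently co-express mutant CFTR-F508del with the halide-sensitive YFP; corrector assay measuring rescue of mutant channel to the surface after 24 h compound exposure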
FN deposit inh – inhibitors of fibronectin matrix deposition, primary screen, AH1F cells, Alexa488-fibronectin fluorescence, plate reader | inhibition, % at 12.6 µM | AID 743247, 2014 | 0.086% of 350,000 active | AH1F fibroblasts, overnight;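 active = mean inhibition across replicates of 30% or more, regardless of how many single replicates reach that level; inconclusive = mean under 30% yet at least half of replicates reach 30%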;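 also: positive control wells lacked labelled fibronectin entirely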
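Test system: AH1F fibroblast monolayer depositing Alexa488-labelled fibronectin into matrix. Input: 10000 cells per well. Technique: fluorescence, ex 485 nm, em 525 nm. Buffer or medium: DMEM plus 2% serum, read in PBS. Timing: 1 h cell adhesion before compound, then overnight fibronectin incubation. Compound: single dose, pinned. Read-out basis: inhibition from reduced deposited-fibronectin fluorescence.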
* hit, by the source's call; ? = inconclusive; / = no result given; ! = not confirmed by another sample.

SMILES	Cneo AK release	DENV2 CPE	PGC1a acetyl inh	XiGFP reactiv	CFTR F508del cor	FN deposit inh
COCC(=O)Nc1ccc2c(c1)OC[C@@H](C)NC[C@H](C)[C@@H](OC)CN(C)C2=O	-3.4	8.6	/	0.5	/	-14.6
COc1ccc(/C=N/NC(=O)c2c(C)nc3ccc(Cl)cn23)cc1OC	0.5	-0.1	1.3	0.2	2.2	6.9
CNC[C@@H]1Oc2ccc(NS(=O)(=O)c3ccc(Cl)cc3)cc2C(=O)N([C@H](C)CO)C[C@@H]1C	0.7	39.2*!	2.2	0.6	2.0	2.6
CO[C@@H]1CN(C)C(=O)c2ccc(NC(=O)NC(C)C)cc2OC[C@@H](C)N(C(=O)CN(C)C)C[C@H]1C	-1.4	-9.2	-5.9	0.3	-1.4	-2.3
COc1ccc2c3c([nH]c2c1)[C@@H](CO)NCC31CCN(C(=O)C2CCCC2)CC1	/	77.8*	/	0.5	4.9	/
CCCN1C[C@H](C)[C@@H](OC)CN(C)C(=O)c2cc(NC(=O)Nc3ccccc3F)ccc2OC[C@H]1C	-2.0	28.8*	9.1	0.0	1.3	12.5
C[C@@H]1CCCCO[C@@H](CN(C)C(=O)Nc2ccccc2)[C@@H](C)CN([C@@H](C)CO)C(=O)c2cc(NS(=O)(=O)c3ccc(Cl)cc3)ccc2O1	0.3	8.3	-9.5	0.3	0.8	-9.4
Cc1[nH]c2ccccc2c1/C=N/NC(=O)c1cc(C(C)(C)C)[nH]n1	5.9	56.5*	-1.9	0.8	-1.8	4.2
CN(C)/C=C/C(=O)/C=C/c1ccc(Cl)cc1	/	/	10.0	0.0	-0.1	2.7
CO[C@@H]1CN(C)C(=O)c2cc(NC(=O)Cc3ccccc3)ccc2OC[C@H](C)N(C(C)=O)C[C@H]1C	-1.6	1.6	-2.7	0.4	1.1	-1.7
CN(C[C@H](Cc1ccccc1)N(C[C@@H](CC1CCCCC1)N(CCc1ccccc1)N=O)N=O)N=O	-0.7	57.1*	/	-0.1	5.4	-6.4
Cn1c(=O)c(C(N)=S)cn(-c2ccccc2)c1=O	3.4	4.1	/	-0.1	-0.7	2.2
C[C@@H]1CC[C@]2(O[C@H](CCO)C[C@H](O)[C@H]2O)O1	-1.0	39.2*	-7.2	0.3	-0.4	4.3
CC(C)NC(=O)N1[C@H](CO)[C@@H](c2ccccc2)C12CN(C(=O)c1ccccn1)C2	/	10.3	4.0	0.1	0.2	-3.7
CCC(=O)Nc1ccc2c(c1)OC[C@@H](C)N(Cc1cccnc1)C[C@@H](C)[C@H](OC)CN(C)C2=O	0.6	-4.0	-3.5	0.2	3.0	-1.0
CC(=O)NC(c1cccc(F)c1)c1nc(-c2cccc(C(C)C)c2)cs1 (configuration not stated)	-1.1	8.9	99.5*	0.0	-2.0	7.1
COc1ccc(CCNC(=O)c2cnc3scc(C)n3c2=O)cc1OC	0.7	75.1*	1.2	0.2	7.3	-0.2
CCCC#Cc1ccc([C@H]2[C@H](CO)N3CCCCN(C(=O)NC4CCCC4)C[C@@H]23)cc1	3.7	-33.1	-7.2	-0.1	-0.3	/
C[C@@H]1CCCCO[C@H](CN(C)S(=O)(=O)c2ccccc2)[C@H](C)CN([C@@H](C)CO)C(=O)c2cc(NC(=O)Nc3ccc(C(F)(F)F)cc3)ccc2O1	4.7	22.7*	3.2	0.1	0.5	0.0
COc1ccc(NC(=O)Nc2ccc3c(c2)CC(=O)N([C@@H](C)CO)C[C@@H](C)[C@H](CN(C)S(=O)(=O)c2ccc(Cl)cc2)O3)cc1	/	10.1	4.5	-0.5	-0.4	-10.2
C[C@H](CO)N1C[C@H](C)[C@@H](CN(C)S(=O)(=O)c2cccs2)Oc2ccc(NC(=O)CCCCCC(=O)Nc3ccccc3N)cc2C1=O	0.3	25.0*	-2.8	0.1	-1.2	/
COc1ccc2c3c(n(C)c2c1)[C@H](CO)N(CC1CCCC1)CC31CN(C(=O)Nc2ccccc2)C1	/	5.4	-46.9	0.0	0.6	8.1
Cc1noc(C)c1NC(=O)Nc1ccc2c(c1)CC(=O)N([C@H](C)CO)C[C@@H](C)[C@@H](CN(C)C(=O)NC(C)C)O2	3.0	-14.8	1.5	0.4	1.7	/
O=C(O)CC(C(=O)O)n1nc(-c2ccccc2)cc1-c1ccccc1 (configuration not stated)	-2.1	/	-4.4	/	/	/
C[C@H](CO)N1C[C@H](C)[C@H](CN(C)C)Oc2c(NC(=O)c3ccncc3)cccc2C1=O	55.8	-1.5	0.4	0.1	1.3	/
SMILES	Cneo AK release	DENV2 CPE	PGC1a acetyl inh	XiGFP reactiv	CFTR F508del cor	FN deposit inh
CO[C@@H]1CN(C)C(=O)c2ccc(NC(=O)C3CCCC3)cc2OC[C@@H](C)N(Cc2nccs2)C[C@H]1C	-1.0	-0.4	-5.9	0.5	1.8	2.7
C[C@@H]1CN([C@@H](C)CO)C(=O)Cc2cc(NC(=O)NC3CCCCC3)ccc2O[C@@H]1CN(C)Cc1ccc(C(=O)Nc2ccccc2N)cc1	/	/	/	0.4	/	/
COc1ccc2c3c([nH]c2c1)[C@@H](CO)N(C(C)=O)CC31CN(C(=O)c2cccc(F)c2)C1	/	/	/	0.2	/	/
CO[C@@H]1CN(C)C(=O)c2cc(NC(=O)c3cnccn3)ccc2OC[C@H](C)N(CC2CC2)C[C@@H]1C	/	-9.4	5.3	-0.1	-0.6	-16.4
CCN(CC)S(=O)(=O)c1ccc(C(=O)N(c2ccccc2)C2C=CS(=O)(=O)C2)cc1 (configuration not stated)	/	-3.1	46.1*	-0.8	1.9	-0.3
CO[C@@H]1CN(C)C(=O)c2ccc(NS(=O)(=O)c3cccc(F)c3)cc2OC[C@H](C)N(Cc2cc(F)ccc2F)C[C@@H]1C	-3.1	28.3*	-12.3	-0.1	-6.6	-5.8
CO[C@H]1CN(C)C(=O)c2ccc(NC(C)=O)cc2OC[C@H](C)N(C(=O)C2CC2)C[C@H]1C	23.7	-1.0	-0.2	-0.3	-0.4	5.0
CN(C)C1(CNC(=O)C2CCN(S(=O)(=O)c3ccccc3C(F)(F)F)CC2)CCCCC1	-2.0	31.0*	1.6	-0.1	-0.5	7.4
CN(C)C(CNC(=O)c1cccs1)c1ccco1 (configuration not stated)	-0.8	34.8*	0.9	-0.1	0.7	12.8

Assay outcomes deposited in PubChem BioAssay by Broad Institute.
